Active and inactive are the calls of the source. No cut-off for these calls is given here.
What was measured:
[1] = system: Rattus norvegicus; assay: Awakening activity in rat assessed as decrease in slow wave and REM sleep at 3 to 10 mg/kg, po; format: functional, organism-based
Outline: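 Rats given compound orally at 3 or 10 mg/kg, or reference drugs i.p. or p.o. at 10 mg/kg. EEG recorded during the light phase and scored as wakefulness, slow wave sleep and REM sleep. Time-course analysis of the effects.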

[2] = Plasma concentration in cynomolgus monkey at 10 mg/kg, iv after 15 mins; format: ADME, organism-based, Macaca fascicularis; design: dose 10 mg/kg, route intravenous
Outline: (§1)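 Anaesthetized cynomolgus monkeys were dosed 10 mg/kg i.v. Plasma drug concentrations were measured at 5, 15 and 30 min post-dose, alongside arterial pressure, heart rate and ECG intervals.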

[3] = Plasma concentration in cynomolgus monkey at 10 mg/kg, iv after 5 mins; format: ADME, organism-based, Macaca fascicularis; design: dose 10 mg/kg, route intravenous; outline: as §1
[4] = system: Cynomolgus monkey; assay: Cardiotoxicity in cynomolgus monkey assessed as PR, QRS, QTc interval at 10 mg/kg, iv; format: toxicity, organism-based, Macaca fascicularis; design: dose 10 mg/kg, route intravenous; details: in vivo
Outline: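 Anaesthetized cynomolgus monkeys dosed 10 mg/kg i.v. Arterial blood pressure, heart rate and ECG (PR, QRS, QTc intervals) monitored. Plasma drug sampled at 5, 15 and 30 min post-dose.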

[5] = system: Mus musculus; assay: Neurologic toxicity in mouse at 10 to 30 mg/kg, po; format: organism-based; design: dose 10-30 mg/kg, route oral; details: in vivo
Outline: (§2)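 Acute oral behavioral safety evaluation in mice. Oral doses were 0, 10 and 30 mg/kg. Behavioral, neurologic and autonomic signs were scored.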

[6] = system: Mus musculus; assay: Toxicity in mouse assessed as behavioral side effect at 10 to 30 mg/kg, po; format: organism-based; design: dose 10-30 mg/kg, route oral; details: in vivo; outline: as §2
[7] = Genotoxicity in micronucleus (unknown origin) at 5 to 950 ug/ml in presence of human liver microsomes; format: toxicity, Microsome
Outline: (§3)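 Ames II and micronucleus tests, Ames over 3–1000 µg/mL and MNT over 5–950 µg/mL. Each run with and without metabolic activation by human liver microsome preparations.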

[8] = Genotoxicity in micronucleus (unknown origin) at 5 to 950 ug/ml; outline: as §3
[9] = system: Salmonella typhimurium; assay: Genotoxicity in Salmonella typhimurium at 3 to 1000 ug/ml by Ames 2 test; format: toxicity, organism-based; details: salmonella enterica subsp. enterica serovar typhimurium; outline: as §3
[10] = Activation of p-glycoprotein (unknown origin); details: human
[11] = AUC in Sprague-Dawley rat brain at 10 mg/kg, po; format: ADME, organism-based; design: dose 10 mg/kg, route oral
Outline: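 Oral gavage at 10 mg/kg to male OF1 mice (vehicle 5% DMSO/0.5% MC/0.2% Tween80, 1.0 mg/mL) or male Sprague-Dawley rats (vehicle 0.5% MC/0.2% Tween80, 1.0 mg/mL). Plasma and brain exposure and half-life determined.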

[12] = Elimination half life in Sprague-Dawley rat brain at 2 mg/kg, iv; format: ADME, organism-based; design: dose 2 mg/kg, route intravenous; details: read-out: beta t1/2 (converted)
Outline: (§4)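 Male OF1 mice or male Sprague-Dawley rats, single 2 mg/kg i.v. dose. Mouse vehicle 50% 1-methyl-2-pyrrolidinone in saline at 1.0 mg/mL; rat vehicle saline at 0.5 mg/mL. Plasma and brain levels followed over time; AUC0-inf, t1/2 and clearance derived from exposure. Brain/plasma ratio uses i.v. AUC0-inf.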

[13] = system: Plasma; assay: Clearance in Sprague-Dawley rat plasma at 2 mg/kg, iv; format: ADME, organism-based; design: dose 2 mg/kg, route intravenous; details: in vivo; outline: as §4
[14] = Elimination half life in Sprague-Dawley rat plasma at 2 mg/kg, iv; format: ADME, organism-based; design: dose 2 mg/kg, route intravenous; details: read-out: beta t1/2 (converted); outline: as §4
[15] = Ratio of AUC (0 to infinity) in OF1 mouse brain to AUC (0 to infinity) in OF1 mouse plasma at 2 mg/kg, iv; format: ADME, organism-based; design: dose 2 mg/kg, route intravenous; details: read-out: Ratio AUC
Outline: (§5)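 Male OF1 mice received 2 mg/kg i.v. (1.0 mg/mL in 50% 1-methyl-2-pyrrolidinone/saline) or 10 mg/kg p.o. (1.0 mg/mL in 5% DMSO/0.5% MC/0.2% Tween80). Plasma and brain AUC0-inf were measured, and the B/P ratio was calculated from i.v. AUC0-inf.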

[16] = AUC (0 to infinity) in Sprague-Dawley rat plasma at 2 mg/kg, iv; format: ADME, organism-based; design: time infinity, dose 2 mg/kg, route intravenous; outline: as §4
[17] = Oral bioavailability in OF1 mouse plasma at 10 mg/kg; format: ADME, organism-based; outline: as §5
[18] = AUC (0 to infinity) in OF1 mouse plasma at 2 mg/kg, iv; format: ADME, organism-based; design: dose 2 mg/kg, route intravenous, time infinity; outline: as §4
[19] = target: T1, Cytochrome P450 1A2 (Homo sapiens, UniProt P05177); assay: Inhibition of CYP1A2 (unknown origin); format: ADME
T1 sequence (P05177 whole entry): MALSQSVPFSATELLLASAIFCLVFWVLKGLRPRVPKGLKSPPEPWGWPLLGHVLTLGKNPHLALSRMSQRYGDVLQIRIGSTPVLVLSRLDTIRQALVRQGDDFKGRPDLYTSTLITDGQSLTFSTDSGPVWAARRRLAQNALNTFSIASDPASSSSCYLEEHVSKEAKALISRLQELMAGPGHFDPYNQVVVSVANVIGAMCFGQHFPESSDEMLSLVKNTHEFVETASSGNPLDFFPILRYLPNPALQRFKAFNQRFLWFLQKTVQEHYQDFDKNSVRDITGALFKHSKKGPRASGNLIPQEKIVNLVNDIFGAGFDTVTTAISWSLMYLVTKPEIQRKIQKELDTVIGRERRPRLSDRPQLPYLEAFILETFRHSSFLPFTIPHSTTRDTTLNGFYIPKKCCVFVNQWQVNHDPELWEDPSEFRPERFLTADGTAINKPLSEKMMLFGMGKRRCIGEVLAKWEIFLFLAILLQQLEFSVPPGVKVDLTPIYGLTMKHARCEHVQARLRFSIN

[20] = target: Cytochrome P450 2C9 (Homo sapiens, UniProt P11712); assay: Inhibition of CYP2C9 (unknown origin); format: ADME
Sequence of Cytochrome P450 2C9 (P11712 whole entry): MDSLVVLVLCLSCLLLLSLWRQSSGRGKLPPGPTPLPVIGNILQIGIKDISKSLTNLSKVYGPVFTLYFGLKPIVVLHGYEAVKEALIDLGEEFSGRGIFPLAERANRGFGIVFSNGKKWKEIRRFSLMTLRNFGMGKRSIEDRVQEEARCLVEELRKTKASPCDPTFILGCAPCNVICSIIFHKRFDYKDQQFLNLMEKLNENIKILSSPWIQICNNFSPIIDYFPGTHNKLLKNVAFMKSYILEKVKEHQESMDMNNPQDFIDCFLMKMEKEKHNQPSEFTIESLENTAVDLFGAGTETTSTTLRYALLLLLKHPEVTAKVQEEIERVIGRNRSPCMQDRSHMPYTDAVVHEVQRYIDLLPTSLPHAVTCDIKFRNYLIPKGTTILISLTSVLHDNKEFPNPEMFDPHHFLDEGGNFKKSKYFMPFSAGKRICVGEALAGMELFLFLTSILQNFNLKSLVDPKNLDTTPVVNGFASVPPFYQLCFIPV

[21] = target: CYP3A4 (Homo sapiens, UniProt P08684); assay: Inhibition of CYP3A4 (unknown origin) at 0.5 uM; format: ADME
Sequence of CYP3A4 (P08684 whole entry): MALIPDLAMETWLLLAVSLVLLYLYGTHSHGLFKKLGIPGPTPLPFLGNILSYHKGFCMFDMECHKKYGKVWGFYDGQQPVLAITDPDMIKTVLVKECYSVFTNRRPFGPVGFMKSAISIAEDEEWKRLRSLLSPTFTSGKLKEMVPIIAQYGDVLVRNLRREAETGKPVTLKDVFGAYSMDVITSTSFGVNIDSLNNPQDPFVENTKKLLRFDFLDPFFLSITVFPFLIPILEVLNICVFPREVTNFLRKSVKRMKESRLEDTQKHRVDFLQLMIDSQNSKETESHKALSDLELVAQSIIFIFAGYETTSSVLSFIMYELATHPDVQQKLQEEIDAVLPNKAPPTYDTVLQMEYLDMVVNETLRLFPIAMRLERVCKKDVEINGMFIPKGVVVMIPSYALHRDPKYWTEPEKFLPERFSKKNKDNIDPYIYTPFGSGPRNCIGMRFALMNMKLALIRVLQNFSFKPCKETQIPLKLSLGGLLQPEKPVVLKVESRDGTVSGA

[22] = system: Hepatocyte; assay: Clearance in human hepatocytes; format: ADME, cell-based
Outline: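 Human hepatocytes in vitro, n = 4 preparations. Metabolic clearance expressed per 10^6 hepatocytes per hour. Also tested at a lower 0.5 concentration to check for concentration dependence.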

[23] = Metabolic stability in guinea pig microsomes; format: ADME, Cavia porcellus, Microsome
Outline: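 Percentage biotransformation measured in vitro in liver microsomes of each species.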

[24] = system: Plasma; assay: Metabolic stability in monkey plasma; format: ADME, cell-free, Macaca mulatta; details: rhesus monkey
Outline: (§6)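 Compound stability measured in plasma of each species in vitro.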

[25] = Metabolic stability in guinea pig plasma; format: ADME, cell-free, Cavia porcellus; outline: as §6
[26] = target: Histamine H3 receptor (Cavia porcellus) (UniProt Q9JI35); assay: Antagonist activity at histamine H3 receptor in guinea pig ileum assessed as inhibition of RAMH-induced inhibition of electrical field-stimulated contraction; format: tissue-based
Sequence of Histamine H3 receptor (Cavia porcellus) (Q9JI35 whole entry): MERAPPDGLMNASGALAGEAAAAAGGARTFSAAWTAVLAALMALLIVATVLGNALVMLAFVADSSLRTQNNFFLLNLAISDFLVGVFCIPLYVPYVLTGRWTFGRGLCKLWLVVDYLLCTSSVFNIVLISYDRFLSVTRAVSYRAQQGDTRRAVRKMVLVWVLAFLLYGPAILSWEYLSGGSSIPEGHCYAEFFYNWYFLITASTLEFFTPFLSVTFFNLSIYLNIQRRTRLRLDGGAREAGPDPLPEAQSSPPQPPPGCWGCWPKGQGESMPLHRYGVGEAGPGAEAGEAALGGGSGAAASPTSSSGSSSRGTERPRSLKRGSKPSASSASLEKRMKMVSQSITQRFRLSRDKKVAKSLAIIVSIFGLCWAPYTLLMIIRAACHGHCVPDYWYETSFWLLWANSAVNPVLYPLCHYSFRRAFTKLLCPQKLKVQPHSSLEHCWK
Outline: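 Isolated guinea pig ileum contracted by electrical field stimulation. Contractions inhibited with the H3 agonist RAMH; test compound examined for competitive antagonism of this RAMH effect.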

[27] = Drug degradation in gastrointestinal tract simulation medium after 48 hrs at room temperature; format: physicochemical; details: read-out: Drug degradation
Outline: (§7)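 Compound kept 48 h at room temperature in water, aqueous solutions of pH 1.0–7.4, DMSO, or GI-tract simulation medium. Percent degradation measured.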

[28] = Drug degradation in aqueous solution at pH 1.0 to 7.4 after 48 hrs at room temperature; format: physicochemical; details: read-out: Drug degradation; outline: as §7
[29] = Drug degradation in DMSO after 48 hrs at room temperature; format: physicochemical; details: read-out: Drug degradation; outline: as §7
[30] = Solubility of the compound in gastrointestinal tract simulation medium; format: physicochemical
[31] = Drug degradation in water after 48 hrs at room temperature; format: physicochemical; details: read-out: Drug degradation; outline: as §7
[32] = Distribution coefficient, log D of the compound at pH 7.4; format: physicochemical; details: octanol/water

Which results are given for `Cc1cc(N2CC[C@H](N3CCC[C@@H]3C)C2)ccc1NC(=O)C1CCOCC1`?
Activity [1]: Active; concentration at 0.25 h [2]: 14 µM; concentration at 5 min [3]: 28 µM; Activity [4]: Non-toxic; Activity [5]: Non-toxic; Activity [6]: Non-toxic; Activity [7]: Non-toxic; Activity [8]: Non-toxic; Activity [9]: Non-toxic; Activity [10]: Not Active; AUC [11]: 4200 ng·h/mL; half-life [12]: 216 min; clearance [13]: 1 L/h/kg; half-life [14]: 258 min; Kp [15]: 0.35; AUC(0-inf) [16]: 2100 ng·h/mL; bioavailability [17]: 58%; AUC(0-inf) [18]: 1100 ng·h/mL; inhibition (INH) [19]: Active; inhibition (INH) [20]: Active; inhibition at 0.5 µM [21]: 49%; CLH [22]: 0.031 mL/h; Stability [23]: Stable; Stability [24]: Stable; Stability [25]: Stable; inhibition [26]: Active; degraded at 48 h [27]: < 2%; degraded at 48 h [28]: < 2%; degraded at 48 h [29]: < 2%; solubility [30]: > 2500 µg/mL; degraded at 48 h [31]: < 2%; logD [32]: 0.15
